Tests used:
[1] = system: HEK-293T; experiment: Multiplex assay against HEK293T; type: toxicity, cell-based; conditions: human;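 on Population Tubulin-Different-Phenotype (%): share of the cells with healthy nuclei that show this phenotype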
Summary of the method: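 On a CQ1 microscope at 37°C and 5% CO2, live cells were imaged after compound addition. They had been stained at seeding with Hoechst33342, BioTracker Green Microtubule Cytoskeleton Dye, MitoTracker Red and Annexin V Alexa Fluor 680. CellPathfinder machine-learning gating assigned cells to Hoechst high-intensity objects or normal cells, normal cells to healthy, pyknosed or fragmented nuclei, and pyknosed cells to mitotic or apoptotic. Tubulin, mitochondrial-mass and membrane-permeability phenotypes are per cents of healthy-nucleus cells.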

[2] = system: Fibroblast; experiment: Incucyte cell viability with human fibroblast; type: toxicity, cell-based; conditions: 10 µM, compound concentration 10 uM; further: filed as whole numbers so only -1 and 0 and 1 occur
[3] = 12 h, 1 µM, compound concentration 1 uM, replicate 1
[4] = 12 h, 1 µM, compound concentration 1 uM, replicate 2
[5] = 12 h, 10 µM, compound concentration 10 uM, replicate 1
[6] = 12 h, 10 µM, compound concentration 10 uM, replicate 2
[7] = 24 h, 1 µM, compound concentration 1 uM, replicate 1
[8] = 24 h, 1 µM, compound concentration 1 uM, replicate 2
[9] = 24 h, 10 µM, compound concentration 10 uM, replicate 1
[10] = 24 h, 10 µM, compound concentration 10 uM, replicate 2
[11] = 48 h, 1 µM, compound concentration 1 uM, replicate 1
[12] = 48 h, 1 µM, compound concentration 1 uM, replicate 2
[13] = 48 h, 10 µM, compound concentration 10 uM, replicate 1
[14] = 48 h, 10 µM, compound concentration 10 uM, replicate 2

O=C(O)c1ccc2cc(-c3ccc(O)c(C45CC6CC(CC(C6)C4)C5)c3)ccc2c1 [O-DEMETHYLATED ADAPALENE]
Population Apoptotic (%) [1, 3]: 35%
Population Fragmented Nuclei (%) [1, 3]: 6%
Population Healthy Nuclei (%) [1, 3]: 60%
Population Hoechst High Intensity Objects (%) [1, 3]: 5%
Population Membrane Permeable-Phenotype (%) [1, 3]: 1%
Population Mitochondria Different-Phenotype (%) [1, 3]: 70%
Population Mitotic Cells (%) [1, 3]: 64%
Population Normal (%) [1, 3]: 94%
Population Pyknosed Nuclei (%) [1, 3]: 33%
Population Tubulin-Different-Phenotype (%) [1, 3]: 30%
Total Cell Count [1, 3]: 320
Population Apoptotic (%) [1, 4]: 12%
Population Fragmented Nuclei (%) [1, 4]: 2%
Population Healthy Nuclei (%) [1, 4]: 57%
Population Hoechst High Intensity Objects (%) [1, 4]: 4%
Population Membrane Permeable-Phenotype (%) [1, 4]: 8%
Population Mitochondria Different-Phenotype (%) [1, 4]: 15%
Population Mitotic Cells (%) [1, 4]: 87%
Population Normal (%) [1, 4]: 95%
Population Pyknosed Nuclei (%) [1, 4]: 40%
Population Tubulin-Different-Phenotype (%) [1, 4]: 17%
Total Cell Count [1, 4]: 214
Population Apoptotic (%) [1, 5]: 53%
Population Fragmented Nuclei (%) [1, 5]: 21%
Population Healthy Nuclei (%) [1, 5]: 33%
Population Hoechst High Intensity Objects (%) [1, 5]: 15%
Population Mitochondria Different-Phenotype (%) [1, 5]: 52%
Population Mitotic Cells (%) [1, 5]: 46%
Population Normal (%) [1, 5]: 84%
Population Pyknosed Nuclei (%) [1, 5]: 45%
Population Tubulin-Different-Phenotype (%) [1, 5]: 14%
Total Cell Count [1, 5]: 204
Population Apoptotic (%) [1, 6]: 14%
Population Fragmented Nuclei (%) [1, 6]: 8%
Population Healthy Nuclei (%) [1, 6]: 43%
Population Hoechst High Intensity Objects (%) [1, 6]: 5%
Population Membrane Permeable-Phenotype (%) [1, 6]: 3%
Population Mitochondria Different-Phenotype (%) [1, 6]: 6%
Population Mitotic Cells (%) [1, 6]: 85%
Population Normal (%) [1, 6]: 94%
Population Pyknosed Nuclei (%) [1, 6]: 47%
Population Tubulin-Different-Phenotype (%) [1, 6]: 11%
Total Cell Count [1, 6]: 228
Population Apoptotic (%) [1, 7]: 37%
Population Fragmented Nuclei (%) [1, 7]: 5%
Population Hoechst High Intensity Objects (%) [1, 7]: 5%
Population Membrane Permeable-Phenotype (%) [1, 7]: 6%
Population Mitochondria Different-Phenotype (%) [1, 7]: 44%
Population Mitotic Cells (%) [1, 7]: 62%
Population Normal (%) [1, 7]: 94%
Population Pyknosed Nuclei (%) [1, 7]: 19%
Population Tubulin-Different-Phenotype (%) [1, 7]: 24%
Total Cell Count [1, 7]: 354
Population Apoptotic (%) [1, 8]: 13%
Population Fragmented Nuclei (%) [1, 8]: 6%
Population Healthy Nuclei (%) [1, 8]: 75%
Population Hoechst High Intensity Objects (%) [1, 8]: 1%
Population Membrane Permeable-Phenotype (%) [1, 8]: 13%
Population Mitochondria Different-Phenotype (%) [1, 8]: 14%
Population Mitotic Cells (%) [1, 8]: 86%
Population Normal (%) [1, 8]: 98%
Population Pyknosed Nuclei (%) [1, 8]: 18%
Population Tubulin-Different-Phenotype (%) [1, 8]: 26%
Total Cell Count [1, 8]: 257
Population Apoptotic (%) [1, 9]: 52%
Population Fragmented Nuclei (%) [1, 9]: 16%
Population Healthy Nuclei (%) [1, 9]: 43%
Population Hoechst High Intensity Objects (%) [1, 9]: 20%
Population Membrane Permeable-Phenotype (%) [1, 9]: 1%
Population Mitochondria Different-Phenotype (%) [1, 9]: 34%
Population Mitotic Cells (%) [1, 9]: 47%
Population Normal (%) [1, 9]: 79%
Population Pyknosed Nuclei (%) [1, 9]: 40%
Population Tubulin-Different-Phenotype (%) [1, 9]: 14%
Total Cell Count [1, 9]: 218
Population Apoptotic (%) [1, 10]: 25%
Population Fragmented Nuclei (%) [1, 10]: 11%
Population Healthy Nuclei (%) [1, 10]: 50%
Population Hoechst High Intensity Objects (%) [1, 10]: 11%
Population Membrane Permeable-Phenotype (%) [1, 10]: 4%
Population Mitochondria Different-Phenotype (%) [1, 10]: 17%
Population Mitotic Cells (%) [1, 10]: 75%
Population Normal (%) [1, 10]: 88%
Population Pyknosed Nuclei (%) [1, 10]: 38%
Population Tubulin-Different-Phenotype (%) [1, 10]: 16%
Total Cell Count [1, 10]: 234
Population Apoptotic (%) [1, 11]: 26%
Population Fragmented Nuclei (%) [1, 11]: 10%
Population Hoechst High Intensity Objects (%) [1, 11]: 6%
Population Membrane Permeable-Phenotype (%) [1, 11]: 2%
Population Mitochondria Different-Phenotype (%) [1, 11]: 13%
Population Mitotic Cells (%) [1, 11]: 73%
Population Normal (%) [1, 11]: 93%
Population Tubulin-Different-Phenotype (%) [1, 11]: 10%
Total Cell Count [1, 11]: 565
Population Apoptotic (%) [1, 12]: 15%
Population Fragmented Nuclei (%) [1, 12]: 9%
Population Healthy Nuclei (%) [1, 12]: 80%
Population Hoechst High Intensity Objects (%) [1, 12]: 2%
Population Membrane Permeable-Phenotype (%) [1, 12]: 11%
Population Mitochondria Different-Phenotype (%) [1, 12]: 1%
Population Mitotic Cells (%) [1, 12]: 84%
Population Normal (%) [1, 12]: 97%
Population Pyknosed Nuclei (%) [1, 12]: 9%
Population Tubulin-Different-Phenotype (%) [1, 12]: 19%
Total Cell Count [1, 12]: 390
Population Apoptotic (%) [1, 13]: 51%
Population Fragmented Nuclei (%) [1, 13]: 21%
Population Healthy Nuclei (%) [1, 13]: 30%
Population Hoechst High Intensity Objects (%) [1, 13]: 19%
Population Membrane Permeable-Phenotype (%) [1, 13]: 1%
Population Mitochondria Different-Phenotype (%) [1, 13]: 22%
Population Mitotic Cells (%) [1, 13]: 48%
Population Normal (%) [1, 13]: 80%
Population Pyknosed Nuclei (%) [1, 13]: 48%
Population Tubulin-Different-Phenotype (%) [1, 13]: 16%
Total Cell Count [1, 13]: 217
Population Apoptotic (%) [1, 14]: 32%
Population Fragmented Nuclei (%) [1, 14]: 12%
Population Healthy Nuclei (%) [1, 14]: 33%
Population Hoechst High Intensity Objects (%) [1, 14]: 9%
Population Mitochondria Different-Phenotype (%) [1, 14]: 2%
Population Mitotic Cells (%) [1, 14]: 67%
Population Normal (%) [1, 14]: 90%
Population Pyknosed Nuclei (%) [1, 14]: 53%
Population Tubulin-Different-Phenotype (%) [1, 14]: 10%
Total Cell Count [1, 14]: 243
Growth Rate ([2]; 0 h, replicate number 1, timepoint 0 hours): 0
Growth Rate ([2]; 6 h, replicate number 1, timepoint 6 hours): 0
Growth Rate ([2]; 12 h, replicate number 1, timepoint 12 hours): 0
Growth Rate ([2]; 12 h, replicate number 2, timepoint 12 hours): 1
Growth Rate ([2]; 18 h, replicate number 1, timepoint 18 hours): 0
Growth Rate ([2]; 24 h, replicate number 1, timepoint 24 hours): 0
